Measurements from article PMC10012271 (ACS Infectious Diseases, 2023).
In brackets after ≈: the same amount, converted by molar mass. Entries after “also recorded” stand apart in the source; their conditions may differ.

Assays:
[1] = molecular target: human recombinant glyoxylase II (Homo sapiens, UniProt Q16775); experiment: Binding specificity, glyoxylase II activity; assay type: biochemical; settings: for reduction of glyoxylase II activity: concentration not stated in the sentence (Table S2)
[2] = test system: Klebsiella pneumoniae NDM; experiment: MIC, broth microdilution / checkerboard; assay type: cell-based
How it was run: (§1)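 Two-fold dilution series in Mueller Hinton broth, per CLSI. Meropenem stock was in water and test compound stock in 50% DMSO, with final DMSO <1.0%. Wells got a 0.5 McFarland-standardised inoculum and were incubated at 35 °C for 18–20 h. MIC was the lowest concentration with no visible growth, run in triplicate.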

[3] = test system: Klebsiella pneumoniae ATCC 700603; experiment: MIC, broth microdilution / checkerboard; assay type: cell-based
[4] = test system: K. pneumoniae USA 449 (NDM); experiment: Antimicrobial susceptibility testing, broth microdilution; assay type: cell-based; settings: Klebsiella pneumoniae, read-out: MIC alone
How it was run: as §1

[5] = test system: E. cloacae IR 386 (NDM-1); experiment: as above; assay type: cell-based; settings: Enterobacter cloacae, read-out: MIC alone
How it was run: as §1

E. cloacae KAR (VIM-1) = experiment: as above; assay type: cell-based; settings: Enterobacter cloacae, read-out: MIC alone
How it was run: as §1

E. coli ATCC 25922 = experiment: as above; assay type: cell-based; settings: Escherichia coli, ATCC25922, read-out: MIC alone
How it was run: as §1

E. coli AUS 271 (NDM-1) = experiment: as above; assay type: cell-based; settings: Escherichia coli, read-out: MIC alone
How it was run: as §1

K. pneumoniae NDM = experiment: Time kill kinetic study; assay type: cell-based; settings: without BP1
How it was run: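 Overnight culture was diluted to about 10^6 cfu/mL and exposed to test compound fixed at 32 mg/L plus meropenem 0.5, 1 or 2 mg/L. Incubation was at 35 °C with 100 rpm shaking, alongside drug-free and meropenem-only controls. At 0, 2, 4, 6, 8 and 24 h, 0.1 mL was plated on MHA and incubated at 35 °C for ≥18 h, then cfu/mL counted. Analysis was by ANOVA.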

[6] = In vivo single-dose pharmacokinetics; parameters: species or system BALB/c mice; settings: 10 mg/kg.b.w IP, plasma
How it was run: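 Female BALB/c mice, 6–8 weeks, acclimatised two weeks, got meropenem 10 mg/kg.b.w plus test compound 10 mg/kg.b.w together IP. Animals were killed at 0, 5, 15, 30, 45, 60, 90 and 120 min post-dose, with blood taken by cardiac puncture and stored at −80 °C. Drugs were quantified by LC–MS/MS (C18, water/acetonitrile with 0.1% TFA gradient, ESI, MRM mode).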

E. coli FEK (NDM-4) = experiment: Antimicrobial susceptibility testing, broth microdilution; assay type: cell-based; settings: Escherichia coli, read-out: MIC alone
How it was run: as §1

E. coli JAP (IMP-1) = experiment: as above; assay type: cell-based; settings: Escherichia coli, read-out: MIC alone
How it was run: as §1

E. coli TWA (IMP-8) = experiment: as above; assay type: cell-based; settings: Escherichia coli, read-out: MIC alone
How it was run: as §1

O=C(O)CN(CCN(CC(=O)O)CC(=O)O)CC(=O)O [EDTA]
reduction of glyoxylase II activity [1]: 39%

O=C(O)CN1CCN(CC(=O)O)CCN(CC(=O)O)CC1 [NOTA, 1,4,7-triazacyclononane-1,4,7-triacetic acid]
MIC ([2]; drug alone): do not possess any activity
MIC ([3]; drug alone): do not possess any activity; also recorded: resistant from 256 to 0.125
inhibition of glyoxylase II ([1]; up to 500 μM): did not reduce the activity

c1ccc(CN(CCN(Cc2ccccn2)Cc2ccccn2)Cc2ccccn2)nc1 [TPEN, N,N,N′,N′-tetrakis(2-pyridinylmethyl)-1,2-ethanediamine]
reduction of glyoxylase II activity [1]: 48%

C[C@@H](O)[C@H]1C(=O)N2C(C(=O)O)=C(S[C@@H]3CN[C@H](C(=O)N(C)C)C3)[C@H](C)[C@H]12 [meropenem]
MIC ([2]; Klebsiella pneumoniae): 128 µg/mL
MIC [4]: 128 µg/mL (≈ 334 µM)
MIC [5]: 32 µg/mL (≈ 83.4 µM)
MIC (E. cloacae KAR (VIM-1)): 16 µg/mL (≈ 41.7 µM)
MIC (E. coli ATCC 25922): 0.06 µg/mL (≈ 0.156 µM)
MIC (E. coli AUS 271 (NDM-1)): 128 µg/mL (≈ 334 µM)
MIC ([3]; Klebsiella pneumoniae, ATCC700603): 0.03 µg/mL
time-kill activity, meropenem-only test group (K. pneumoniae NDM): ineffectiveness
time of peak concentration (Cmax) post drug administration [6]: 15 min
MIC (E. coli FEK (NDM-4)): 128 µg/mL (≈ 334 µM)
MIC (E. coli JAP (IMP-1)): 8 µg/mL (≈ 20.9 µM)
MIC (E. coli TWA (IMP-8)): 4 µg/mL (≈ 10.4 µM)
